Usually pIC50 stands for the negative decadic logarithm of the IC50, by convention in mol/L. The low end stands for a large IC50, the high end for a small IC50. Broadly, the pKd is the Kd on a negative log10 scale, so that one unit is a factor of ten. Lower therefore signals a large Kd.

For assay [1], the system named is Leishmania donovani. The experiment in a line: Binding affinity to Leishmania donovani MetAP1 expressed in Escherichia coli BL21 (DE3) assessed as intrinsic fluorescence quenching of tryptophan residues measured after 30 mins by fluorescence spectroscopic method. An outline of the steps: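 LdMetAP1 at 1 µM final in 20 mM Tris-HCl pH 7.5, 50 mM NaCl, incubated with compounds for 30 min at 25°C. Tryptophan fluorescence read at excitation ~295 nm, emission ~300-400 nm. F0/F1 plotted against compound concentration. KSV from linear regression; binding parameters from modified Stern-Volmer plots.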

A short description of assay [2]: Cytotoxicity against mouse embryonic fibroblasts measured after 48 hrs by MTT assay. Conditions: Fibroblast. An outline of the steps:
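Mouse embryonic fibroblasts exposed to compounds at 0, 50, 100 and 200 µM for 48 h. MTT solution (5 mg/ml) then added for 4 h at 37°C. Formazan dissolved in DMSO and absorbance read at 570 nm.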
(In general: Tetrazolium assays rely on reduction of a dye to a coloured formazan, in cell work by metabolically active cells.)

A short description of assay [3]: Inhibition of Leishmania donovani MetAP1 expressed in Escherichia coli BL21 (DE3) using L-methionine-4-methyl-coumary1-7-amide as substrate preincubated for 30 mins followed by substrate addition and measured at 1 min interval for 30 mins by spectrofluorometric method. An outline of the steps:
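His-tagged LdMetAP1 from pET28a, purified by Ni-NTA and gel filtration. Enzyme preincubated 30 min in metal-supplemented assay buffer with compound. L-Met-AMC added at 125 µM and fluorescence recorded. Percent inhibition taken as the net fluorescence decrease against control reactions; IC50 from a range of compound concentrations.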

A short description of assay [4]: Binding affinity to Leishmania donovani MetAP1 expressed in Escherichia coli BL21 (DE3) by surface plasmon resonance analysis. An outline of the steps: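 Recombinant LdMetAP1 amine-coupled to a CM-5 dextran chip. Running and injection buffer was 1X PBS pH 7.4 with 0.05% P-20. Compounds in 2% DMSO injected over the chip at a range of concentrations to record response units. After solvent correction, kinetics fitted to a 1:1 Langmuir binding model.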
(In general: In SPR one partner is held on a chip, and binding of the other changes the refractive index at the surface.)

Assay [5] deals with Leishmania donovani. The experiment in a line: Competitive inhibition of Leishmania donovani MetAP1 expressed in Escherichia coli BL21 (DE3) at 1 to 10 uM using varying levels of L-methionine-4-methyl-coumary1-7-amide as substrate preincubated for 30 mins followed by substrate addition and measured for 30 mins by Lineweaver-burk plot analysis. The note with it: dose 1-10 µM, time 60.0 min.

The subject of assay [6] is Leishmania donovani. The experiment in a line: Uncompetitive inhibition of Leishmania donovani MetAP1 expressed in Escherichia coli BL21 (DE3) at 1 to 10 uM using varying levels of L-methionine-4-methyl-coumary1-7-amide as substrate preincubated for 30 mins followed by substrate addition and measured for 30 mins by Lineweaver-burk plot analysis. Conditions: dose 1-10 µM, time 60.0 min.

pIC50, pKd: −log10 of the molar value. The source made the active and inactive calls. The calls are words filed in the database; no cut-off is given here.

Take `O=C1CSC(c2ccc3cccc(O)c3n2)N1c1ccc(Cl)cc1` (stereo unspecified): the Activity entry in assay [1] is “Dose-dependent effect”. For the same compound, the pIC50 in assay [2] is < 3.70; in assay [3] it was 5.96. The compound further gave a pKd in assay [4] of 7.82. In addition, the inhibition entry in assay [5] is “Active”. `CC(C)c1ccc(N2C(=O)CSC2c2ccc3cccc(O)c3n2)cc1` (stereo unspecified) showed a pIC50 in assay [3] of 4.43. Same read-out and setting: to `COc1ccc(N2C(=O)CSC2c2ccc3cccc(O)c3n2)cc1OC` (stereo unspecified) belongs 4.58; to `COc1cc(N2C(=O)CSC2c2ccc3cccc(O)c3n2)cc(OC)c1OC` (stereo unspecified), 4.89. Still for that read-out and setting: in the case of `O=C1CSC(c2ccc3cccc(O)c3n2)N1c1ccc(I)cc1` (stereo unspecified) it was 3.60; in that of `COc1cccc(N2C(=O)CSC2c2ccc3cccc(O)c3n2)c1` (stereo unspecified), 4.40; in that of `O=C1CSC(c2ccc3cccc(O)c3n2)N1c1cccc(Br)c1` (stereo unspecified), 4.34. On the same count and under the same terms, in the case of `Cc1cccc(N2C(=O)CSC2c2ccc3cccc(O)c3n2)c1` (stereo unspecified) it was 4.55; in that of `O=C1CSC(c2ccc3cccc(O)c3n2)N1c1ccc(F)cc1` (stereo unspecified), 4.34. In the case of `COc1ccccc1N1C(=O)CSC1c1ccc2cccc(O)c2n1` (stereo unspecified), the pIC50 in assay [3] was 4.73. Still for that read-out and setting: in the case of `O=C1CSC(c2ccc3cccc(O)c3n2)N1c1ccccc1` (stereo unspecified) it was 4.10.

In the case of `N#Cc1cccc(N2C(=O)CSC2c2ccc3cccc(O)c3n2)c1` (stereo unspecified), in assay [1], the Activity result is “Dose-dependent effect”. The pIC50 is < 3.60 in assay [2] and 4.93 in assay [3]. The negative-log Kd (pKd) in assay [4] was 7.81. In addition, in assay [5], the inhibition entry is “Active”.

With `O=C1CSC(c2ccc3cccc(O)c3n2)N1c1ccc(C(F)(F)F)cc1` (stereo unspecified), in assay [3], the pIC50 was 4.27.

In the case of `O=C1CSC(c2ccc3cccc(O)c3n2)N1c1ccc(Br)cc1` (stereo unspecified), in assay [3], the pIC50 is 4.43. With `Cc1ccc(N2C(=O)CSC2c2ccc3cccc(O)c3n2)cc1` (stereo unspecified), the Activity result in assay [1] is “Dose-dependent effect”. Moreover, the pIC50 is < 3.70 in assay [2] and 5.88 in assay [3]. In assay [4], this compound gave a negative-log Kd (pKd) of 7.67. Also, the inhibition entry in assay [5] was “Active”. Turning to `O=C1CSC(c2ccc3cccc(O)c3n2)N1c1cccc(OC(F)(F)F)c1` (stereo unspecified), in assay [3], the pIC50 was 4.33. As to `O=C1CSC(c2ccc3cccc(O)c3n2)N1c1ccc(Oc2ccccc2)cc1` (stereo unspecified), in assay [3], the negative logarithm of the IC50 (pIC50) is 4.36. On the same count and under the same terms, in the case of `COc1ccc(N2C(=O)CSC2c2ccc3cccc(O)c3n2)cc1` (stereo unspecified) it was 4.20; in that of `COc1cc(OC)cc(N2C(=O)CSC2c2ccc3cccc(O)c3n2)c1` (stereo unspecified), 4.73. Turning to `O=C1CSC(c2ccc3cccc(O)c3n2)N1c1cccc(F)c1` (stereo unspecified), the Activity entry in assay [1] was “Dose-dependent effect”. In addition, the negative-log IC50 (pIC50) in assay [2] is 3.92; in assay [3], 5.06. Further, the inhibition result in assay [6] is “Active”. The compound further had a pKd in assay [4] of 9.79.
